Screening results from PubChem BioAssay.
Sampled rows, rich in hits. Any-hit rate of the full collection: about 3.2%.
LEDGF integ inh = blocks HIV-1 LEDGF/p75-dependent DNA integration; TR-FRET IN-LEDGF/p75 DNA integration, Eu/Cy5; actives 0.64% (n = 370,000); inhibition, % at 3.7 µM;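 active = inhibition above the screen-wide mean plus 3 SD, cut at about 13% in these data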;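 note: signal is the Cy5 over europium emission ratio at 671 and 618 nm; 0% = plate median of compound wells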
DAGLB inhibitor = blocks human DAGLB lipase activity. Q8NCG7. HEK293T DAGLB membrane lysate, EnzChek fluorogenic substrate. inhibition, % at 5.17 µM. actives 0.059% (n = 340,000). AID 504411; in the data active = inhibition above about 34%;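 note: 0% = enzyme with vehicle and 100% = wells lacking enzyme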
rCAG RNA binder = r(CAG) repeat RNA binding; TO-PRO-1 dye displacement fluorescence; AID 651821; inhibition, % at 3 µM; actives 1.3% (n = 370,000);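 active = inhibition above the plate cutoff, the mean of all test compounds on that plate plus 3 SD, cut at about 35% in these data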;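 note: 0% = DMSO alone and 100% = 100 µM mitoxantrone as full dye displacement; higher means more dye released from RNA so lower well fluorescence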
ABHD4 inh = inhibits mouse alpha/beta hydrolase domain 4. purified mABHD4, FP-Rh probe fluorescence polarization. inhibition, % at 8.92 µM. actives 0.54% (n = 370,000);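 active = inhibition exceeding the mean over every tested compound plus 3 SD, cut at about 30% in these data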;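 note: 0% = plate median of compound wells and 100% = S159A mutant with DMSO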
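Assay system: Wild-type mouse ABHD4 protein | Medium: HEPES pH 7.0 buffer, 150 mM NaCl, 0.01% Pluronic F-127 | Incubation: Enzyme–compound pre-incubation 45 min, then probe 60 min, both 25 °C | Technique: Fluorescence polarization with parallel and perpendicular emission, 525/598 nm | Evaluation: % inhibition of FP-Rh probe binding versus controls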
PRMT1 FP inh = inhibitors of human PRMT1; Q99873; recombinant PRMT1, activity-based probe fluorescence polarization; inhibition, % at 2.79 µM; actives 1.3% (n = 370,000); AID 652257;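 active = inhibition above about 21% made by adding two undisclosed values, limit read from the data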
Target sequence (Q99873 whole entry, looked up): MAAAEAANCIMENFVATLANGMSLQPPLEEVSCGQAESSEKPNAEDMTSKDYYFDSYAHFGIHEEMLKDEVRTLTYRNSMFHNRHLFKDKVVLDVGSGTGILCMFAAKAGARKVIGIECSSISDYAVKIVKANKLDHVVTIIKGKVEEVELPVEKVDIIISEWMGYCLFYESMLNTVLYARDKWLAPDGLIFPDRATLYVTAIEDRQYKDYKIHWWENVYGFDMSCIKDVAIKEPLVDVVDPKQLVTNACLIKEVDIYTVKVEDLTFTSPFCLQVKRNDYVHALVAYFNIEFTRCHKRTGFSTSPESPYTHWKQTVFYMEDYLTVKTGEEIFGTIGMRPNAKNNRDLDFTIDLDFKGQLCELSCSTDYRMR
HTRA1 inhibitor = HTRA1 (human) protease inhibition. Q92743. recombinant HTRA1, FP-rhodamine activity-based probe, fluorescence polarization. inhibition, % at 5.96 µM. actives 0.5% (n = 340,000). AID 504803; in the data active = inhibition above about 36%;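 note: 0% = enzyme with DMSO and 100% = wells lacking enzyme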
ABHD4 confirm = confirmation of mouse ABHD4 inhibitors; shares compounds with ABHD4 inh; purified mABHD4, FP-Rh probe fluorescence polarization; inhibition, % at 8.92 µM; actives 55% (n = 1,800); AID 720658;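 active = mean inhibition across replicates above the hit cutoff set in the primary screen, cut at about 30% in these data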;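 note: 0% = wild-type ABHD4 with DMSO and 100% = catalytically dead S159A mutant with DMSO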
IN multimer act = activates HIV-1 integrase multimerization in LEDGF counter-screen; shares compounds with LEDGF integ inh; TR-FRET HIV-1 integrase multimerization, biochemical; activation, % at 7.7 µM; actives 17% (n = 2,000); AID 1053131; in the data active = activation above about 8.9%
TRFRET interf = optically interferes with TR-FRET readout in LEDGF counter-screen | 2,000 tested, under 10 active | TR-FRET optical interference counterscreen, HIV-1 IN multimerization | inhibition, % at 7.7 µM | shares compounds with LEDGF integ inh;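 active = inhibition above the mean over all tested compounds plus 3 SD, which no compound reached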;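 note: 0% = integrase with antibodies and DMSO and 100% = antibodies without integrase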
IN-LEDGF confirm = LEDGF/p75-dependent HIV-1 integration inhibition, confirmation; shares compounds with LEDGF integ inh; TR-FRET LEDGF/p75-dependent HIV-1 integration, biochemical; inhibition, % at 3.7 µM; actives 36% (n = 2,000); in the data active = inhibition above about 14%
The depositor's hits bear a star; . = not tested or not shown.

SMILES | LEDGF integ inh | DAGLB inhibitor | rCAG RNA binder | ABHD4 inh | PRMT1 FP inh | HTRA1 inhibitor | ABHD4 confirm | others
CC(C)C12CN3CCN(CC(C3)C1O)C2 (stereo unspecified) | 0.8 | 0.1 | 0.3 | 6.2 | -1.9 | -3.8 | .
CC(C)[C@H]1C(=O)N2CCC[C@H]2[C@]2(O)O[C@](NC(=O)[C@@H]3C=C4c5cccc6[nH]cc(c56)C[C@H]4N(C)C3)(C(C)C)C(=O)N12 | . | -2.2 | . | . | . | 33.4 | .
Clc1cccc(CNCCc2ccc3c(c2)OCO3)c1 | 14.5* | -0.9 | 0.7 | 11.7 | 0.7 | 0.1 | . | IN multimer act=0.0;TRFRET interf=-0.2;IN-LEDGF confirm=-1.6
O=C(NC1CCCCC1)Oc1cc2oc(=O)sc2cc1Cl | 0.4 | -23.6 | 20.8 | 30.5* | 85.5* | 8.4 | 24.2
COC(=O)C1=C(c2cc3ccccc3s2)C[C@@H]2CC[C@H]1N2C(=O)NCc1ccco1 | 2.3 | -0.8 | 8.2 | 3.9 | 3.2 | -13.6 | .
Cc1ccc(S(=O)(=O)Nc2cc(C(=O)N3CCC4(CC3)OCCO4)ccc2N2CCCCC2)cc1 | 15.8* | -5.9 | 4.0 | -1.1 | 1.4 | -7.4 | . | IN multimer act=-0.6;TRFRET interf=2.0;IN-LEDGF confirm=-1.2
COc1ccc(/C=C2/C(=O)NC(=S)N(C3CC3)C2=O)cc1CN1C(=O)c2ccccc2C1=O | 1.9 | 2.7 | 11.3 | 24.0 | 9.3 | -12.5 | .
CC[C@@H]1c2ccccc2[C@@H]2CC[C@H]1N2c1ccccc1 | -1.0 | . | 3.6 | 1.4 | -5.2 | . | .
COc1ccc(CCNCC2CCCO2)cc1 (stereo unspecified) | -4.5 | -1.3 | -3.0 | 6.5 | 2.3 | -3.3 | .
C=CCn1c(O)c(C(C)=Nc2ccc(N(CC)CC)cc2)c(=O)[nH]c1=O | 12.1 | -0.7 | 2.6 | 38.8* | 18.6 | 6.5 | 0.4
O=C1CC(=O)N(c2ccccc2F)C(=O)N1 | -0.4 | -0.9 | 0.8 | 9.7 | -1.9 | 8.1 | .
O=C(N/N=C/c1c(O)n(Cc2ccccc2)c(=O)[nH]c1=O)c1ccccc1O | -3.7 | 9.8 | 81.0* | 60.8* | 2.5 | 34.8 | 38.3*
Nc1c(Br)cc2c3c(cccc13)-c1ccccc1-2 | 6.4 | . | 16.2 | 55.2* | 7.4 | . | 57.4*
COC(=O)CC(=O)c1ccc2c(c1)OCO2 | -1.4 | 0.5 | 2.9 | 4.0 | 0.7 | 13.6 | .
FC(F)(F)c1ccc(-c2ccc3c(c2)CNCc2cnnn2-3)cc1 | -5.4 | . | 0.5 | 33.6* | 2.9 | . | 25.0
COc1ccc(OC)c(C(O)C2CCCCN2)c1 (stereo unspecified) | -3.5 | -2.1 | -3.4 | 1.1 | 4.1 | -2.7 | .
CCCCn1c(O)c(C=NCc2ccc3c(c2)OCO3)c(=O)[nH]c1=O | -2.3 | -0.4 | -8.3 | -3.4 | 2.8 | -4.2 | .
Cc1ccc(-n2nc(C)c3c2NC(=O)CSC3c2ccc3c(c2)OCO3)cc1 (stereo unspecified) | 0.8 | -2.0 | 5.2 | 3.8 | 12.1 | 26.0 | .
CN(C)[C@@H]1C(=O)C(C(N)=O)=C(O)[C@@]2(O)C(=O)C3=C(O)c4c(O)cccc4[C@@](C)(O)C3C[C@@H]12 (stereo partly specified) | 18.0* | -1.3 | 25.7 | 64.1* | 18.7 | 22.5 | 8.7 | IN multimer act=5.1;TRFRET interf=-25.8;IN-LEDGF confirm=3.5
NP(=O)(OCC(F)(F)F)Oc1cccc2ccccc12 (stereo unspecified) | 1.8 | -3.3 | -0.1 | 0.8 | 0.3 | 10.4 | .
O=C1C(Cl)=CC(=Nc2ccc(O)cc2)C=C1Cl | 8.4 | 2.5 | 17.3 | 32.2* | 21.9* | 25.2 | 57.9*
